Experimental data taken from paper PMC12067261 (Proceedings of the National Academy of Sciences of the …, 2025).
≈ marks a conversion by molar mass, not a printed value. Where “and” joins values, the source holds several entries; their conditions need not be identical. Identical values can stand only once. Like-named read-outs stand apart in the source and are kept apart here.

Assays:
HepG2 cells = assay: Cytotoxicity assays; format: cell-based, human; details: indirect measure of selectivity
[1] = Pharmacokinetic studies in mice; format: in vivo, CD-1 mice
in vitro = details: human, plasma
Mab ATCC19977 = assay: Spontaneous mutant selection; format: cell-based, Mycobacterium abscessus; details: solid medium containing 4× MIC
[2] = test system: Mab ATCC19977 (wild type); format: cell-based, Mycobacterium abscessus subsp. abscessus; details: concentration that inhibits 90% growth
[3] = test system: Mab type strain ATCC19977; assay: microbe, parasite or virus in culture; details: Mycobacteroides abscessus, ATCC19977, read-out: IC50 in CAMHB
[4] = test system: intracellular Mab ATCC19977 in THP-1 macrophages; format: cell-based, Mycobacterium abscessus; details: 48 h treatment, compared to the start of treatment
Method in brief: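 Intracellular bactericidal assay in THP-1-derived macrophages infected with M. abscessus subsp. abscessus ATCC19977. Test compound was added 2 h after infection at 1 and 10 µM and left on for 48 h. Each condition was run in technical triplicate.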

[5] = test system: Mab ATCC19977 replicating cultures; assay: microbe, parasite or virus in culture; format: cell-based, Mycobacterium abscessus subsp. abscessus
Caseum binding = format: in vitro ADME
[6] = test system: M. abscessus subsp. abscessus ATCC 19977; assay: Efficacy in the GM-CSF KO mouse model of acute Mab infection; format: in vivo, GM-CSF KO (B6.129S-Csf2tm1Mlg/J) mice; details: 7 daily oral doses, 25 mg/kg
[7] = test system: Mab type strain ATCC19977
[8] = test system: intracellular M. abscessus ATCC 19977 pTEC27 in THP-1 macrophages; assay: Growth inhibition of intracellular Mab in THP-1 derived macrophages; format: cell-based, Mycobacterium abscessus; details: Mycobacteroides abscessus, ATCC19977, THP-1, read-out: MacIC50
CYP3A4 mRNA = assay: CYP3A4 induction at the mRNA level in human hepatocytes; format: in vitro ADME
[9] = test system: THP-1 derived macrophages; assay: Uptake into THP-1 macrophages; format: in vitro ADME; details: intracellular to extracellular concentration ratio
[10] = test system: 76 M. abscessus clinical isolates covering the 3 Mab subspecies; assay: microbe, parasite or virus in culture; format: cell-based, Mycobacterium abscessus; details: Mycobacteroides abscessus
[11] = Table 2
[12] = as published previously ref 28; cited from earlier work

CO[C@H]1/C=C/O[C@@]2(C)Oc3c(C)c(O)c4c(c3C2=O)C2=NC3(CCN(CC(C)C)CC3)NC2=C(NC(=O)/C(C)=C\C=C\[C@H](C)[C@H](O)[C@@H](C)[C@@H](O)[C@@H](C)[C@H](OC(C)=O)[C@@H]1C)C4=O [RBT, Rifabutin]
HepG2 CC50/MIC (HepG2 cells): 154
fAUC/MIC at 10 mg/kg ([1]; AUC corrected for fraction unbound): 0.2
Bioavailability ([1]; CD-1 mice, oral): 69.2%
half-life ([1]; female, CD-1, mouse, plasma): 4.3 h
clearance ([1]; female, CD-1, mouse, plasma, iv, 5 mg/kg): 10.3 mL/min/kg
Vd ([1]; female, CD-1, mouse, plasma, iv, 5 mg/kg, Vd, CD-1 mice, i.v. 5 mg/kg): 3.9 L/kg
plasma concentrations relative to potency values ([1]; oral 25 mg/kg, CD-1 mice): did not achieve therapeutic concentrations
fraction unbound (in vitro; fu human, human plasma): 0.036
fraction unbound (in vitro; plasma fu (human), Table 2): 0.0384
frequency of resistance (Mab ATCC19977): 2.6 × 10^−8
WT Mab MIC [2]: 2.0 µM
IC50 [3]: 1200 nM
activity against intracellular Mab in macrophages at 1 and 10 µM [4]: did not inhibit intracellular growth of Mab
MBC ([5]; Mycobacteroides abscessus, ATCC19977, read-out: MBC90): 3.5 µM (≈ 2.96 µg/mL)
kill plateau at 8× MIC ([5]; replicating cultures, 3 d): approximately 2 log
fraction unbound (Caseum binding): 0.0094
effect on lung bacterial burden [6]: neither reduced lung burden nor prevented bacterial growth
IC50 serum shift [7]: 8.1 fold
IC50 [8]: 700 nM
CYP3A4 induction @ 1 µM (CYP3A4 mRNA; 1 µM): 33 fold and 33.4 fold
CYP3A4 induction @ 10 µM (CYP3A4 mRNA; 10 µM): 43 fold and 42.7 fold
THP-1 IC/EC [9]: 26
MIC50 ([10]; read-out: MIC50 against clinical isolates): 4.7 µM (≈ 3.98 µg/mL)
MIC90 ([10]; read-out: MIC90 against clinical isolates): 9.1 µM (≈ 7.71 µg/mL)

CO[C@H]1/C=C/O[C@@]2(C)Oc3c(C)c(O)c4c(c3C2=O)C2=NC3(CCN(CC(C)C)CC3)NC2=C(NC(=O)/C(C)=C/C=C/[C@H](C)[C@H](O)[C@@H](C)[C@@H](O)[C@@H](C)[C@H](OC(=O)Nc2c(C)nc3ccccn23)[C@@H]1C)C4=O [UMN-131]
plasma fu (human) [11]: 6.55%
IC50 serum shift [7]: 3.3 fold
IC50 ([7]; read-out: IC50 in 1:1 CAMHB:hSerum, 1:1 CAMHB:human serum): 200 nM
IC50 ([7]; read-out: IC50 in CAMHB, CAMHB devoid of plasma proteins): 60 nM

O=C1CCc2c(OC[C@]3(O)CCN(c4c(F)cc(Cl)cc4F)C[C@H]3O)ccc(F)c2N1 [OPC-167832, Quabodepistat]
fraction unbound (in vitro): 0.0122
IC50 [3]: 120 nM
plasma fu [12]: ~ 1%
